Measurements as given in ChEMBL document CHEMBL1154883, “Synthesis of highly functionalized barbituric acids and study of their interactions with p-glycoprotein and Mg2+--potential candidates for multi drug resistance modulation” (Eur J Med Chem, 2010).

Legend:
[1] = Binding affinity to Mg2+ ion in HEPES buffer at pH 7.2; type: physicochemical
DC3F/ADR [2] = assay: Binding affinity to p-glycoprotein in chinese hamster DC3F/ADR cells assessed as increase in basal activity at 0.5 uM after 30 mins by spectrophotometric method relative to control; type: cell-based; settings: Cricetulus griseus
Summary of the method: (§1)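 P-gp membrane vesicles from resistant DC-3F/ADX cells; basal MgATP hydrolysis tracked by PK/LDH-coupled NADH depletion (PEP, NADH) at 340 nm, with non-specific ATPase inhibitor in basal wells. Plate preincubated 30 min at 37 °C; vesicles 5 min, compound 5 min, then MgATP 20 min at 37 °C; read, re-read after 20 min. Triplicate; ≥30% basal change taken as interaction.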

DC3F/ADR [3] = assay: Binding affinity to p-glycoprotein in chinese hamster DC3F/ADR cells assessed as increase in basal activity at 5 uM after 30 mins by spectrophotometric method relative to control; type: cell-based; settings: Cricetulus griseus; summary of the method: as §1
DC3F/ADR [4] = assay: Binding affinity to p-glycoprotein in chinese hamster DC3F/ADR cells assessed as increase in basal activity at 0.05 uM after 30 mins by spectrophotometric method relative to control; type: cell-based; settings: Cricetulus griseus; summary of the method: as §1

Structure (SMILES) | Ka [1] | Activity (DC3F/ADR [2]) [%] | Activity (DC3F/ADR [3]) [%] | Activity (DC3F/ADR [4]) [%]
CN1C(=O)C(=CNNc2ccccc2)C(=O)N(C)C1=O | 1.53 ×10⁷ /M | 97 | 168 | 57
CN1C(=O)C(=CNc2ccccc2O)C(=O)N(C)C1=O | 5.76 ×10⁵ /M | 114 | 95 | 42
COc1ccccc1NC=C1C(=O)N(C)C(=O)N(C)C1=O | 5.79 ×10⁵ /M | 95 | 123 | 53
CN1C(=O)C(=CNCCNC=C2C(=O)N(C)C(=O)N(C)C2=O)C(=O)N(C)C1=O | 8.68 ×10⁵ /M | 71 | 134 | 66
CN1C(=O)C(=C(/C=C/c2ccccc2)NCCNC(/C=C/c2ccccc2)=C2C(=O)N(C)C(=O)N(C)C2=O)C(=O)N(C)C1=O | 5.84 ×10⁵ /M | 166 | 66 | 100
CN1C(=O)C(=C(Nc2ccccc2N)c2ccccc2)C(=O)N(C)C1=O | 2.41 ×10⁴ /M | 144 | 135 | 42
CN1C(=O)C(=CNc2ccccc2N)C(=O)N(C)C1=O | 7.06 ×10⁵ /M | 102 | 166 | 33
CN1C(=O)C(=CNc2cccc(N)n2)C(=O)N(C)C1=O | 2.57 ×10⁵ /M | 81 | 92 | 44
CN1C(=O)C(=C(/C=C/c2ccccc2)NNC(/C=C/c2ccccc2)=C2C(=O)N(C)C(=O)N(C)C2=O)C(=O)N(C)C1=O | 4.82 ×10⁵ /M | 69 | 200 | 33
CN1C(=O)C(=C(NNC(=C2C(=O)N(C)C(=O)N(C)C2=O)c2ccccc2)c2ccccc2)C(=O)N(C)C1=O | 1.11 ×10⁶ /M | 100 | 166 | 66
CN1C(=O)C(=CNc2ccccc2C(=O)O)C(=O)N(C)C1=O | 3.6 ×10⁶ /M | 83 | 100 | 35
CN1C(=O)C(=CNCc2ccccn2)C(=O)N(C)C1=O | 3.2 ×10⁵ /M | 75 | 98 | 63
CN1C(=O)C(=CNc2cc(C(=O)O)ccc2C(=O)O)C(=O)N(C)C1=O | 7.46 ×10⁵ /M | 80 | 146 | 57
CN1C(=O)C(=CNc2ccccc2[N+](=O)[O-])C(=O)N(C)C1=O | 1.4 ×10⁵ /M | 99 | 141 | 51
CN1C(=O)C(=C(/C=C/c2ccccc2)Nc2ccccc2N)C(=O)N(C)C1=O | 2.7 ×10⁴ /M | 112 | 133 | 44
